Published values from different studies.
Protocols differ between the studies behind these lines.
Target: Calcium/calmodulin-dependent protein kinase type 1B (PNCK, Homo sapiens, UniProt Q6P2M8)

SMILES | observed | method | concentration | remaining binding
CC(=O)c1c(NS(C)(=O)=O)c2cc(-c3ccc(Cl)cc3)c(-c3ccc(Cl)cc3Cl)nc2n(C)c1=O | cell-free assay | competition with immobilised ligand | 1 µM | 100%
O=C(c1ccc(Nc2ncc(Cl)c(-c3ccc(Cl)s3)n2)cc1)N1CCC(N2CCCC2)CC1 | binding | competition with immobilised ligand | 1 µM | 56%
Nc1ncc2c(n1)-c1c([nH]c3ccc(C#CC4CC4)cc13)CCCC2 | binding | competition with immobilised ligand | 1 µM | 79%
CN(C)c1nccc(-c2cnc3ncccn23)n1 | binding | – | 1 µM | 62%
O=C(NCCCN1CCOCC1)c1ccc(Nc2ncc(Cl)c(-c3ccc(Cl)s3)n2)cc1 | binding | competition with immobilised ligand | 1 µM | 82%
COc1cnc(Nc2cccc(S(N)(=O)=O)c2)nc1N1CCN(c2ccccc2)C(=O)C1 | binding | competition with immobilised ligand | 1 µM | 83%
O=C(NCCCN1CCOCC1)c1ccc(Nc2nccc(-c3cc4ccccc4s3)n2)cc1 | binding | competition with immobilised ligand | 1 µM | 61%
O=C(Nc1c[nH]nc1C(=O)NC1CCNCC1)c1cc(F)cc(F)c1 | binding | competition with immobilised ligand | 1 µM | 100%
N#CC1(c2ccccn2)CCN(Cc2cc(C(=O)N3CCCC3)c(=O)n3ccccc23)CC1 | cell-free assay | competition with immobilised ligand | 1 µM | 90%
CNC(=O)[C@@H]1CC[C@@H](n2c(-c3ccc4cnccc4c3)nc3ccc(C(=O)NCc4cccc(C(N)=O)c4)cc32)C1 | binding | competition with immobilised ligand | 1 µM | 85%
COc1cc(-c2cn(C3CCc4ccccc4N(CC(F)(F)F)C3=O)nn2)ccc1-n1ccc(C)n1 (stereo not shown) | cell-free assay | competition with immobilised ligand | 1 µM | 100%
Cc1cnn2ncc(-c3ccnc(N(C)C)n3)c2c1 | binding | – | 1 µM | 97%
FC(F)(F)Oc1cccc(-c2cnc3ccc(-c4ccncc4)nn23)c1 | cell-free assay | competition with immobilised ligand | 5 µM | 100%
CC1=C(C#N)C(c2ccc3c(c2)c(NC(=O)c2ccccc2C)nn3C)C(C#N)=C(C)N1 | cell-free assay | competition with immobilised ligand | 1 µM | 85%
c1cnn2ncc(-c3ccnc(N4CCC45COC5)n3)c2c1 | binding | – | 1 µM | 81%
CNCc1ccccc1-c1csc([C@H](C)Nc2nc(C)nc3cc(OC)c(OC)cc23)c1 | cell-free assay | competition with immobilised ligand | 1 µM | 100%
N[C@@H]1CCN(c2nccc(-c3cnn4ncccc34)n2)C1 | binding | – | 1 µM | 100%
O=C(Nc1cnc(Oc2ccc(F)cc2)nc1)N1CCc2ncccc2[C@@H]1c1ccc(F)cc1 | cell-free assay | competition with immobilised ligand | 1 µM | 100%
CC1CCCN1c1nccc(-c2cnn3ncccc23)n1 (stereo not shown) | binding | – | 1 µM | 82%
